The text below walks through data of ChEMBL document CHEMBL1147968, “Novel lbeta-methylcarbapenems having cyclic sulfonamide moieties: synthesis and evaluation of in vitro antibacterial activity” (2007).

Converted amounts (≈) assume the structure as drawn.

Format in all cases: functional
The test system of assay [1] is Staphylococcus aureus. The assay can be described thus: Antibacterial activity against Staphylococcus aureus 1218 after 18 to 24 hrs by agar dilution method. A digest of the protocol: (§1)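 MICs were determined by agar dilution on test agar. An overnight tryptosoy broth culture was diluted in the same broth to about 10⁶ cells/mL and spotted with an inoculating device onto agar containing serial twofold dilutions of compound. Plates were incubated at 37 °C for 18–20 h, and the MIC was the lowest concentration with no visible growth.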
In general terms: In agar dilution, organisms are placed on agar that contains the substance at set levels.

Assay [2] has as its system Staphylococcus. The assay can be described thus: Antibacterial activity against coagulase negative Staphylococcus after 18 to 24 hrs by agar dilution method. A digest of the protocol: (§2)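 Agar dilution on test agar holding serial twofold dilutions of compound. Overnight tryptosoy broth cultures were diluted in the same broth to about 10⁶ cells/mL and spotted with an inoculating device. Plates were incubated at 37 °C for 18–20 h.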

Assay [3] relates to Enterococcus faecalis. The assay can be described thus: Antibacterial activity against Enterococcus faecalis 2347 after 18 to 24 hrs by agar dilution method. A digest of the protocol: as §1
In assay [4] the test system is Streptococcus pyogenes. The assay can be described thus: Antibacterial activity against Streptococcus pyogenes 9889 after 18 to 24 hrs by agar dilution method. A digest of the protocol: as §2
In assay [5] the test system is Streptococcus agalactiae. The assay is described as follows: Antibacterial activity against Streptococcus agalactiae 32 after 18 to 24 hrs by agar dilution method. A digest of the protocol:
as §1

The test system of assay [6] is Streptococcus pneumoniae. The assay is described as follows: Antibacterial activity against Streptococcus pneumoniae 0025 after 18 to 24 hrs by agar dilution method. A digest of the protocol: as §1
In assay [7] the test system is Haemophilus influenzae. The assay is described as follows: Antibacterial activity against Haemophilus influenzae 1210 after 18 to 24 hrs by agar dilution method. A digest of the protocol:
as §1

For assay [8], the system named is Escherichia coli. The assay can be described thus: Antibacterial activity against Escherichia coli 04 after 18 to 24 hrs by agar dilution method. A digest of the protocol: as §1
The test system of assay [9] is Klebsiella pneumoniae. The assay is described as follows: Antibacterial activity against Klebsiella pneumoniae 523 after 18 to 24 hrs by agar dilution method. A digest of the protocol:
as §1

The test system of assay [10] is Citrobacter freundii. The assay is described as follows: Antibacterial activity against Citrobacter freundii 323 after 18 to 24 hrs by agar dilution method. A digest of the protocol: as §1
In assay [11] the test system is Enterobacter cloacae. The assay can be described thus: Antibacterial activity against Enterobacter cloacae 34 after 18 to 24 hrs by agar dilution method. A digest of the protocol:
as §1

For assay [12], the system named is Serratia marcescens. The assay can be described thus: Antibacterial activity against Serratia marcescens 3349 after 18 to 24 hrs by agar dilution method. A digest of the protocol:
as §1

The test system of assay [13] is Acinetobacter baumannii. The assay can be described thus: Antibacterial activity against Acinetobacter baumannii 2289 after 18 to 24 hrs by agar dilution method. A digest of the protocol:
as §1

Assay [14] relates to Pseudomonas aeruginosa. The assay is described as follows: Antibacterial activity against Pseudomonas aeruginosa 5455 after 18 to 24 hrs by agar dilution method. A digest of the protocol:
as §1

For the molecule `C[C@@H](O)C1C(=O)N2C(C(=O)O)=C(S[C@@H]3CN[C@H](CN4CCOS4(=O)=O)C3)[C@H](C)C12` (some centres not stated), the MIC in [1] turned out to be 3.12 µg/mL (≈ 6.97 µM); in assay [2], 0.098 µg/mL (≈ 0.219 µM); in assay [3], 6.25 µg/mL (≈ 14 µM); in [4] it was 0.02 µg/mL (≈ 0.0447 µM); in [5], 0.02 µg/mL (≈ 0.0447 µM); in [6] it was 0.013 µg/mL (≈ 0.029 µM). Moreover, the MIC worked out at 6.25 µg/mL (≈ 14 µM) in assay [7]; 0.049 µg/mL (≈ 0.109 µM) in assay [8]; 0.098 µg/mL (≈ 0.219 µM) in assay [9]; 0.195 µg/mL (≈ 0.436 µM) in assay [10]; 0.098 µg/mL (≈ 0.219 µM) in assay [11]; 0.198 µg/mL (≈ 0.442 µM) in assay [12]. The MIC in [13] and in assay [14] was 12.5 µg/mL (≈ 27.9 µM) each time.

As for `C[C@@H](O)C1C(=O)N2C(C(=O)O)=C(S[C@@H]3CN[C@H](CN4CCCNS4(=O)=O)C3)[C@H](C)C12` (some centres not stated), the MIC in [1] was determined as 6.25 µg/mL (≈ 13.6 µM); in assay [2] it was 0.098 µg/mL (≈ 0.213 µM); in assay [3] it was 6.25 µg/mL (≈ 13.6 µM); in assay [4] it was 0.01 µg/mL (≈ 0.0217 µM); in [5] it was 0.01 µg/mL (≈ 0.0217 µM); in [6], 0.02 µg/mL (≈ 0.0434 µM). Moreover, the MIC was found to be 6.25 µg/mL (≈ 13.6 µM) in assay [7]; 0.049 µg/mL (≈ 0.106 µM) in assay [8]; 0.049 µg/mL (≈ 0.106 µM) in assay [9]; 0.049 µg/mL (≈ 0.106 µM) in [10]; 0.049 µg/mL (≈ 0.106 µM) in assay [11]; 0.198 µg/mL (≈ 0.43 µM) in assay [12]. In addition, the MIC in assay [13] stood at 6.25 µg/mL (≈ 13.6 µM); in assay [14] it was 1.56 µg/mL (≈ 3.39 µM).

For `CCN1CCN(C[C@@H]2C[C@H](SC3=C(C(=O)O)N4C(=O)C([C@@H](C)O)C4[C@H]3C)CN2)S1(=O)=O` (some centres not stated), the MIC came out at 25 µg/mL (≈ 52.7 µM) in [1]; 0.198 µg/mL (≈ 0.417 µM) in assay [2]; 6.25 µg/mL (≈ 13.2 µM) in assay [3]; 0.02 µg/mL (≈ 0.0421 µM) in assay [4]; 0.04 µg/mL (≈ 0.0843 µM) in assay [5]; 0.04 µg/mL (≈ 0.0843 µM) in assay [6]. Further, the MIC in assay [7] came out at 12.5 µg/mL (≈ 26.3 µM); in [8], 0.098 µg/mL (≈ 0.206 µM); in [9], 0.198 µg/mL (≈ 0.417 µM); in [10], 0.098 µg/mL (≈ 0.206 µM); in assay [11], 0.098 µg/mL (≈ 0.206 µM); in assay [12], 0.098 µg/mL (≈ 0.206 µM). Also, the MIC in assay [13] is 25 µg/mL (≈ 52.7 µM); in [14], 12.5 µg/mL (≈ 26.3 µM).

As for `C[C@@H](O)C1C(=O)N2C(C(=O)O)=C(S[C@@H]3CN[C@H](CN4CCN(C)S4(=O)=O)C3)[C@H](C)C12` (some centres not stated), the MIC in assay [1] is 12.5 µg/mL (≈ 27.1 µM); in assay [2], 0.098 µg/mL (≈ 0.213 µM); in [3], 6.25 µg/mL (≈ 13.6 µM); in [4], 0.02 µg/mL (≈ 0.0434 µM); in assay [5], 0.02 µg/mL (≈ 0.0434 µM); in assay [6], 0.02 µg/mL (≈ 0.0434 µM). For the same molecule, the MIC in assay [7] turned out to be 6.25 µg/mL (≈ 13.6 µM); in [8], 0.049 µg/mL (≈ 0.106 µM); in [9] it was 0.098 µg/mL (≈ 0.213 µM); in assay [10], 0.049 µg/mL (≈ 0.106 µM); in assay [11] it was 0.049 µg/mL (≈ 0.106 µM); in [12], 0.098 µg/mL (≈ 0.213 µM). For the same molecule, the MIC came to 12.5 µg/mL (≈ 27.1 µM) in [13] and 3.12 µg/mL (≈ 6.78 µM) in assay [14].

As to `C[C@@H](O)C1C(=O)N2C(C(=O)O)=C(S[C@@H]3CN[C@H](CN4CC(C)(C)NS4(=O)=O)C3)[C@H](C)C12` (some centres not stated), the MIC was found to be 3.12 µg/mL (≈ 6.57 µM) in assay [1]; 0.098 µg/mL (≈ 0.206 µM) in assay [2]; 6.25 µg/mL (≈ 13.2 µM) in assay [3]; 0.01 µg/mL (≈ 0.0211 µM) in assay [4]; 0.02 µg/mL (≈ 0.0421 µM) in assay [5]; 0.02 µg/mL (≈ 0.0421 µM) in [6]. The MIC in assay [7] was determined as 6.25 µg/mL (≈ 13.2 µM); in [8], 0.049 µg/mL (≈ 0.103 µM); in assay [9], 0.049 µg/mL (≈ 0.103 µM); in assay [10], 0.049 µg/mL (≈ 0.103 µM); in assay [11], 0.098 µg/mL (≈ 0.206 µM); in [12], 0.049 µg/mL (≈ 0.103 µM). Also, the MIC in [13] was found to be 12.5 µg/mL (≈ 26.3 µM); in [14], 3.12 µg/mL (≈ 6.58 µM).

On to `C[C@@H](O)C1C(=O)N2C(C(=O)O)=C(S[C@@H]3CN[C@H](CN4CCNS4(=O)=O)C3)[C@H](C)C12` (some centres not stated), for which the MIC in assay [1] was 3.12 µg/mL (≈ 6.99 µM); in assay [2], 0.098 µg/mL (≈ 0.219 µM); in assay [3], 6.25 µg/mL (≈ 14 µM); in [4], 0.01 µg/mL (≈ 0.0224 µM); in [5], 0.02 µg/mL (≈ 0.0448 µM); in assay [6], 0.02 µg/mL (≈ 0.0448 µM). In addition, the MIC in [7] was 6.25 µg/mL (≈ 14 µM); in [8], 0.049 µg/mL (≈ 0.11 µM); in assay [9], 0.049 µg/mL (≈ 0.11 µM); in assay [10], 0.049 µg/mL (≈ 0.11 µM); in [11] it was 0.049 µg/mL (≈ 0.11 µM); in assay [12], 0.049 µg/mL (≈ 0.11 µM). For the same molecule, the results for the MIC in assay [13] and in assay [14] were 12.5 µg/mL (≈ 28 µM) and 0.781 µg/mL (≈ 1.75 µM), respectively.

For the molecule `C[C@@H](O)C1C(=O)N2C(C(=O)O)=C(S[C@@H]3CN[C@H](CN4CCN(Cc5ccccc5)S4(=O)=O)C3)[C@H](C)C12` (some centres not stated), the MIC in assay [1] is 3.12 µg/mL (≈ 5.81 µM); in assay [2], 0.098 µg/mL (≈ 0.183 µM); in assay [3] it was 3.12 µg/mL (≈ 5.81 µM); in assay [4], 0.02 µg/mL (≈ 0.0373 µM); in [5], 0.02 µg/mL (≈ 0.0373 µM); in [6] it was 0.025 µg/mL (≈ 0.0466 µM). Moreover, the MIC was determined as 12.5 µg/mL (≈ 23.3 µM) in [7]; 0.195 µg/mL (≈ 0.363 µM) in assay [8]; 0.781 µg/mL (≈ 1.46 µM) in assay [9]; 0.781 µg/mL (≈ 1.46 µM) in [10]; 0.781 µg/mL (≈ 1.46 µM) in assay [11]; 6.25 µg/mL (≈ 11.6 µM) in assay [12]. Also, the MIC came out at 50 µg/mL (≈ 93.2 µM) in [13] and 100 µg/mL (≈ 186 µM) in [14].

For `CC1CN(C[C@@H]2C[C@H](SC3=C(C(=O)O)N4C(=O)C([C@@H](C)O)C4[C@H]3C)CN2)S(=O)(=O)N1` (some centres not stated), the MIC in assay [1] amounted to 25 µg/mL (≈ 54.3 µM); in assay [2] it was 0.391 µg/mL (≈ 0.849 µM); in assay [3], 25 µg/mL (≈ 54.3 µM); in assay [4] it was 0.04 µg/mL (≈ 0.0868 µM); in [5], 0.04 µg/mL (≈ 0.0868 µM); in assay [6], 0.04 µg/mL (≈ 0.0868 µM). The MIC in [7] was found to be 12.5 µg/mL (≈ 27.1 µM); in assay [8], 0.198 µg/mL (≈ 0.43 µM); in assay [9] it was 0.198 µg/mL (≈ 0.43 µM); in assay [10], 0.198 µg/mL (≈ 0.43 µM); in assay [11], 0.195 µg/mL (≈ 0.423 µM); in [12], 0.195 µg/mL (≈ 0.423 µM). Also, the MIC in assay [13] and in assay [14] was 25 µg/mL (≈ 54.3 µM) each time.
